Compound activity (PubChem BioAssay)
ROMK mod – modulators of human ROMK potassium channel. AID 1918. B-score at 10 µM. 130,000 compounds, 2% hits. Tet-inducible ROMK, thallium flux fluorescence; actives lie on both sides. P48048;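 active means signal ratio slope over the read window, or its plate-corrected B-score, at least 3 SD from the plate mean, either direction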;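 further: B-score of the F/F0 ratio slope over 7 to 12 s after thallium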
MT stabilize HCS – microtubule stabilization, imaging screen; HeLa tubulin immunostaining HCS, 24 h; share of cells brighter than vehicle mean+2SD; % tubulin-high responders, % at 10 µM; 200,000 compounds, 0.83% hits; AID 2205;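 active means plate Z-score above 3 for both tubulin-high and condensed-nucleus cell shares, with cell loss under 80%, at 10 µM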;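 further: anti alpha tubulin signal scored within the nucleus-defined area of each cell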
Redox H2O2 prof – compounds producing H2O2 with reducing agent – biochemical, NIH compound library profiling, artefact control for MLSCN library redox annotation, primary screen; DTT-dependent redox cycling H2O2, phenol red/HRP absorbance; 100% = 100 µM peroxide control, 0% = buffer; activation, % at 10 µM; 200,000 compounds, 0.03% hits;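 active means activation of at least 50% relative to the plate's high and low controls in the primary single-dose screen; inactive means activation below 50%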;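 further: compound incubated with DTT at 0.8 mM final as the reducing agent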
bCat nuc transl – alters nuclear translocation of beta-catenin in HeLa cells; immunofluorescence imaging; nuclear translocation activity, % at 5 µM; 190,000 compounds, 0.3% hits;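 active means nuclear translocation activity above 50% at 5 µM, with a well cell count of 50 or more; inconclusive means wells under 50 cells across six images, flagged as toxic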;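 further: per-cell ratio of nuclear to cytoplasmic median beta-catenin stain intensity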
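Signal – beta-catenin immunofluorescence imaging with DAPI · Test system – human HeLa cell line · Dosing – 5 µM primary single dose, 0.1% DMSO, 0.02–20 µM confirmation series · Measure – % activation, nuclear-to-cytoplasmic median beta-catenin signal ratio per cell · Incubation – 24 h compound exposure at 37°C, 5% CO2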
Cl transport mod – modulates chloride dependent transport by human KCC2. 190,000 compounds, 2.2% hits. KCC2 cells, thallium flux FluoZin-2 fluorescence. Q9H2X9. B-score of Tl+ flux slope (higher = more flux/activation; lower = inhibition) at 10 µM;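 active means thallium flux slope and its plate-corrected score both differing from the plate sample mean at a set confidence after two filtering rounds, in either direction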;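 further: slope of fluorescence scaled to starting intensity during 10 to 20 s after thallium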
Target sequence (Q9H2X9 whole entry, looked up): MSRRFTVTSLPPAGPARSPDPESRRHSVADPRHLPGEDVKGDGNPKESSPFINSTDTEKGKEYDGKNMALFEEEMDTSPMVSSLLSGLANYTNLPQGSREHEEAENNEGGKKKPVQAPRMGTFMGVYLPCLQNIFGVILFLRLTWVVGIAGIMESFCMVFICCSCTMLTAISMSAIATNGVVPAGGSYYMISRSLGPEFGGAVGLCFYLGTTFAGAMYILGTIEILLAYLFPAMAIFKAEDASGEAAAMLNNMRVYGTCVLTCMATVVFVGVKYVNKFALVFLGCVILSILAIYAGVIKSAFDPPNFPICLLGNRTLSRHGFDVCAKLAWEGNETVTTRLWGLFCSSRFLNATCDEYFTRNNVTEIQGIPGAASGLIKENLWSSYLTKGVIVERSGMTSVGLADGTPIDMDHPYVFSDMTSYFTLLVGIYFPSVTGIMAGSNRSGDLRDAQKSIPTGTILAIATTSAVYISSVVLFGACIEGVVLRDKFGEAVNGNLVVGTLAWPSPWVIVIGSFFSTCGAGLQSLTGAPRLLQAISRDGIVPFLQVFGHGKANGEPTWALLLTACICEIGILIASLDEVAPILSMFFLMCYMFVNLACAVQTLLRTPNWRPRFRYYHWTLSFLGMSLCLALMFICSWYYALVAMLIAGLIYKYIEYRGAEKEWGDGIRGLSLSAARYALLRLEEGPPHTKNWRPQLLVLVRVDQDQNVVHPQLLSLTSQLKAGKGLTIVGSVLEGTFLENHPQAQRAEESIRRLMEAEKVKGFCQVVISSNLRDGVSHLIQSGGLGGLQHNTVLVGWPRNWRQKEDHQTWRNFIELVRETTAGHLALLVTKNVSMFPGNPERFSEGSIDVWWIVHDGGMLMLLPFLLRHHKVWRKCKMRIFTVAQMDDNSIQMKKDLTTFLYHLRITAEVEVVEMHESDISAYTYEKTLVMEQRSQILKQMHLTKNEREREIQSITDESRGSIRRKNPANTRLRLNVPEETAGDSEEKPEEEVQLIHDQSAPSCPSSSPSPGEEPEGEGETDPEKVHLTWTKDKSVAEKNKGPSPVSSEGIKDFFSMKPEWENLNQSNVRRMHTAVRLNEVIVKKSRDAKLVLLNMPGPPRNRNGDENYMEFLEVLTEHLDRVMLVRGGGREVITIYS
KCC2 sec1 – confirmation of human KCC2 transport modulators; HEK293-KCC2, thallium flux, FluoZin2 fluorescence; hits give high values; 3,700 compounds, 15% hits; AID 1713; normalised thallium flux (F/F0 slope) at 10 µM; shares compounds with Cl transport mod;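 active means thallium flux slope above the same plate's solvent-only control mean plus 3 SD; inconclusive means the two replicate wells disagree; inactive means no significant difference from solvent-only control wells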
KCC2 bumet counter – thallium flux persisting under bumetanide in KCC2 cells, counter-screen secondary assay. 3,700 compounds, 49% hits. shares compounds with Cl transport mod. AID 1714. HEK293-KCC2 + bumetanide/ouabain, thallium flux FluoZin2; hits give high values. normalized thallium flux at 10 µM;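 active means thallium entry rate above the same plate's blocked-transporter control wells by more than 3 SD; inconclusive means the two repeat wells disagree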;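 further: raw slope of fluorescence over initial fluorescence between 10 and 20 s after thallium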
KCC2 secondary2 – KCC2 (human) modulation, second secondary assay | shares compounds with Cl transport mod | HEK293-KCC2, thallium flux FluoZin2 fluorescence; actives lie on both sides; F/F0 rise rate, 10–20 s post-thallium | normalized thallium flux at 10 µM | 3,700 compounds, 23% hits | AID 1715;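 active means thallium flux slope more than 3 SD above or below the plate's solvent-only control mean, mostly below; inconclusive means the two repeat wells disagreed; inactive means no significant shift from solvent-only controls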
HEK counter1 – parental HEK flux effect, counter-screen; HEK293 parental cells, thallium flux FluoZin2, ouabain; baseline-ratio fluorescence slope, 10–20 s after thallium; thallium flux rate (normalised fluorescence) at 10 µM; 3,700 compounds, 46% hits; AID 1716; shares compounds with Cl transport mod;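 active means thallium flux rate significantly above the same plate's solvent-only control wells, beyond their mean plus 3 SD; inconclusive means the two replicate wells gave conflicting results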
KCC2 ouabain – KCC2 (human) modulation, ouabain retest | shares compounds with Cl transport mod | HEK293-KCC2, thallium flux FluoZin2 fluorescence; bidirectional: low = inhibitor, high = activator | raw Tl+ flux slope (below DMSO = inhibition, above = activation) at 10 µM | 3,700 compounds, 48% hits;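 active means thallium flux slope beyond 3 SD from same-plate DMSO control mean in most replicates, usually higher, sometimes lower; inconclusive means repeat tests gave conflicting results; inactive means no significant difference from controls in most replicates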;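 further: slope of initial-normalized fluorescence between seconds 10 and 20 after thallium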
HEK counter2 – acts in parental HEK cells, second KCC2 counter-screen. shares compounds with Cl transport mod. HEK293 parental, thallium flux FluoZin-2 fluorescence slope. thallium flux slope at 10 µM. 3,700 compounds, 33% hits;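 active means thallium flux slope above the same plate's solvent-control mean plus 3 SD in both duplicate wells; inconclusive means duplicate wells that disagreed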;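 further: run without ouabain in cells lacking the KCC2 cotransporter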
Of the large screens only hits and unclear results are named; the others gave an inactive call (follow-up assays come after a bar, where shown). Rows were chosen to be rich in hits. Some 3.7% of all compounds tested hit in one or more screens of this group.

S=c1[nH]nc(-c2ccc3ccccc3n2)n1-c1ccc(Cl)cc1	Cl transport mod 13.9 (no result: ROMK mod) | KCC2 sec1 inactive | KCC2 bumet counter 0.0321 | KCC2 secondary2 0.0432 | HEK counter1 0.0295 | KCC2 ouabain 0.0368 | HEK counter2 0.026
CN(C)S(=O)(=O)c1ccc(NC(=O)CSc2ncnc3ccccc23)cc1	Cl transport mod -4.04 (no result: ROMK mod) | KCC2 sec1 inactive | KCC2 bumet counter inactive | KCC2 secondary2 0.0263 | HEK counter1 inactive | KCC2 ouabain 0.0149 | HEK counter2 inactive
NC(=S)N=Nc1c(O)[nH]c2c(Br)cc(Br)cc12	Cl transport mod 25.2 (no result: ROMK mod) | KCC2 sec1 inactive | KCC2 bumet counter 0.0266 | KCC2 secondary2 0.0397 | HEK counter1 0.0183 | KCC2 ouabain 0.0357 | HEK counter2 0.0168
CCc1[nH]c(=S)c(C#N)c2c1CCCC2	Cl transport mod 16 | KCC2 sec1 inactive | KCC2 bumet counter 0.014 | KCC2 secondary2 inactive | HEK counter1 0.017 | KCC2 ouabain inconclusive | HEK counter2 0.014
Cc1ccc(-c2nnc(Nc3ccc4c(c3)OCO4)c3ccccc23)cc1S(=O)(=O)NC(C)C	none
O=C(NCc1ccccn1)C(=O)Nc1nc(C23CC4CC(CC(C4)C2)C3)cs1	Cl transport mod 16 | KCC2 sec1 inactive | KCC2 bumet counter 0.014 | KCC2 secondary2 inactive | HEK counter1 0.026 | KCC2 ouabain 0.026 | HEK counter2 0.015
COc1ccc(N2CCN(CCCn3c(=S)[nH]c4ncccc4c3=O)CC2)cc1	Cl transport mod 8.91 (no result: bCat nuc transl) | KCC2 sec1 inactive | KCC2 bumet counter 0.0316 | KCC2 secondary2 inactive | HEK counter1 0.0202 | KCC2 ouabain 0.031 | HEK counter2 0.0178
O=C(Cn1nc2n(c1=O)-c1ccccc1SC2)N/N=C/c1cccnc1	none (no result: ROMK mod, MT stabilize HCS, Redox H2O2 prof)
O=[N+]([O-])c1cc(S(=O)(=O)N2CCCCC2)ccc1NCCCN1CCOCC1	none
Cc1onc(-c2c(F)cccc2Cl)c1C(=O)N1CCN(c2ncc(Br)cn2)CC1	none (no result: ROMK mod, MT stabilize HCS, Redox H2O2 prof)
CCCCCC(=O)NC(=S)Nc1ccc(Cl)cn1	Cl transport mod 8.3 | KCC2 sec1 inactive | KCC2 bumet counter 0.013 | KCC2 secondary2 inactive | HEK counter1 0.016 | KCC2 ouabain inconclusive | HEK counter2 0.018
Cc1cc(C(=O)OCC(=O)NCc2ccco2)c(C)o1	none
O=C1CCCc2c1[nH]c1ccccc21	none (no result: Cl transport mod)
O=C(O)/C=C/c1cn(-c2ccccc2)nc1-c1cccc([N+](=O)[O-])c1	none (no result: ROMK mod, MT stabilize HCS, Redox H2O2 prof, Cl transport mod)
CC(C)N(Cc1nc(-c2ccccc2)no1)C(=O)CN(C)S(=O)(=O)c1ccc(Br)cc1	none (no result: ROMK mod) | KCC2 sec1 inactive | KCC2 bumet counter inactive | KCC2 secondary2 inactive | HEK counter1 inactive | KCC2 ouabain inactive | HEK counter2 inactive
O=C(Nc1ccccc1)c1ccc(-c2ccc(Br)cc2)o1	none (no result: bCat nuc transl)
O=C(COc1ccc2ccccc2c1Br)Nn1cnnc1	Cl transport mod -4.67 (no result: bCat nuc transl) | KCC2 sec1 inactive | KCC2 bumet counter inconclusive | KCC2 secondary2 0.0251 | HEK counter1 inactive | KCC2 ouabain inconclusive | HEK counter2 inactive
O=C(Cn1cnc2c(nnn2Cc2ccccc2)c1=O)N1CCCc2ccccc21	Cl transport mod -4.5 (no result: ROMK mod) | KCC2 sec1 inactive | KCC2 bumet counter inactive | KCC2 secondary2 0.022 | HEK counter1 inactive | KCC2 ouabain inconclusive | HEK counter2 inactive
Cc1ccc(CSCCNC(=O)c2ccc(C)cc2)cc1	Cl transport mod -3.8 | KCC2 sec1 inactive | KCC2 bumet counter inactive | KCC2 secondary2 0.024 | HEK counter1 inactive | KCC2 ouabain 0.016 | HEK counter2 inactive
Oc1c(C(c2ccccc2Cl)N2CCCC2)ccc2cccnc12 (stereo not drawn)	Cl transport mod 2.9 (no result: ROMK mod) | KCC2 sec1 inactive | KCC2 bumet counter 0.0085 | KCC2 secondary2 inactive | HEK counter1 0.01 | KCC2 ouabain inactive | HEK counter2 0.013
CCCCOc1ccc(-c2c(C#N)c(N)nc(SCC(N)=O)c2C#N)cc1	Cl transport mod -6.4 | KCC2 sec1 inactive | KCC2 bumet counter inactive | KCC2 secondary2 inactive | HEK counter1 inactive | KCC2 ouabain 0.017 | HEK counter2 inconclusive
CCOC(=O)c1cc2c(ccn2C)n1CC(=O)N1CCC(Cc2ccccc2)CC1	Cl transport mod -5.9 (no result: ROMK mod) | KCC2 sec1 inactive | KCC2 bumet counter inactive | KCC2 secondary2 inconclusive | HEK counter1 inactive | KCC2 ouabain 0.016 | HEK counter2 inactive
O=c1/c(=C/c2ccc(O)cc2)sc2n1CCCN=2	none (no result: ROMK mod)
Cn1c(=O)c(C(=O)NCC2CCCO2)c(O)c2ccccc21 (stereo not drawn)	none (no result: Cl transport mod)
CCO[C@@H]1OC(C(=O)NCc2ccccc2)=C[C@H](c2ccc(Br)cc2)[C@H]1CCCO	none (no result: ROMK mod)
Oc1csc(Cc2nc(-c3ccc4ccccc4c3)cs2)n1	none (no result: Cl transport mod) | KCC2 sec1 inactive | KCC2 bumet counter inconclusive | KCC2 secondary2 inactive | HEK counter1 inactive | KCC2 ouabain inactive | HEK counter2 inactive
N#CC1=C(N)NC(SCc2ccc(F)cc2)=C(C#N)C12CCCCC2	MT stabilize HCS 47 (no result: bCat nuc transl) | KCC2 sec1 inactive | KCC2 bumet counter inactive | KCC2 secondary2 0.024 | HEK counter1 inconclusive | KCC2 ouabain inconclusive | HEK counter2 inactive
CCc1ccc(NC(=O)Cn2nnc(C(=O)NCc3cccs3)c2N)cc1	none
CCOC(=O)N1CCN(C(=O)COc2ccc(S(=O)(=O)NCC(C)C)cc2C)CC1	none (no result: Cl transport mod) | KCC2 sec1 inactive | KCC2 bumet counter inactive | KCC2 secondary2 inactive | HEK counter1 inactive | KCC2 ouabain inactive | HEK counter2 inactive
Cn1c(-c2sccc2OCc2ccc(Cl)cc2Cl)n[nH]c1=S	Cl transport mod 5.2 | KCC2 sec1 inactive | KCC2 bumet counter 0.013 | KCC2 secondary2 inactive | HEK counter1 0.012 | KCC2 ouabain inactive | HEK counter2 0.012
Cc1ccc(-n2sc3ccccc3c2=O)cc1S(=O)(=O)N1CCCCC1	none
CCc1ccc(Nc2nnc(SCc3cc(=O)n4ccsc4n3)s2)cc1	Cl transport mod -8.5 | KCC2 sec1 inactive | KCC2 bumet counter inactive | KCC2 secondary2 0.021 | HEK counter1 inactive | KCC2 ouabain 0.011 | HEK counter2 inactive
